From ChEMBL document CHEMBL1136272, “Development of a presynaptic 5-HT1A antagonist” (Bioorg Med Chem Lett, 2003)

Tests used:
[1] = target: T1, 5-hydroxytryptamine receptor 1A (Rattus norvegicus, UniProt P19327); assay: Inhibition of the 5-hydroxytryptamine 1A receptor in rat dorsal raphe
T1 sequence (P19327 whole entry): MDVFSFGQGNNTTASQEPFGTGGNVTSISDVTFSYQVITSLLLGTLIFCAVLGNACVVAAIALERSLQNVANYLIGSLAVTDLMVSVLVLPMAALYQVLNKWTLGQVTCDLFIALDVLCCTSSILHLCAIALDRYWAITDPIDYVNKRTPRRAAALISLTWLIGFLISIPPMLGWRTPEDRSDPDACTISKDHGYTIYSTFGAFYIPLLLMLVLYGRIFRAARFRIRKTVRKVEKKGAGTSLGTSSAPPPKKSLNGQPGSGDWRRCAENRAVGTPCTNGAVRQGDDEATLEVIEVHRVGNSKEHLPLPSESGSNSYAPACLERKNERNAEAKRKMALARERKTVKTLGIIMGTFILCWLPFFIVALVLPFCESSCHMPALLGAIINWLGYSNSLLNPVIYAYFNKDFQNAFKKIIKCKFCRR

[2] = target: 5-hydroxytryptamine receptor 1B (Rattus norvegicus, UniProt P28564); assay: Inhibitory concentration required against 5-hydroxytryptamine 1B receptor in rat striatum using [3H]5-HT; format: tissue-based
5-hydroxytryptamine receptor 1B, sequence (P28564 whole entry): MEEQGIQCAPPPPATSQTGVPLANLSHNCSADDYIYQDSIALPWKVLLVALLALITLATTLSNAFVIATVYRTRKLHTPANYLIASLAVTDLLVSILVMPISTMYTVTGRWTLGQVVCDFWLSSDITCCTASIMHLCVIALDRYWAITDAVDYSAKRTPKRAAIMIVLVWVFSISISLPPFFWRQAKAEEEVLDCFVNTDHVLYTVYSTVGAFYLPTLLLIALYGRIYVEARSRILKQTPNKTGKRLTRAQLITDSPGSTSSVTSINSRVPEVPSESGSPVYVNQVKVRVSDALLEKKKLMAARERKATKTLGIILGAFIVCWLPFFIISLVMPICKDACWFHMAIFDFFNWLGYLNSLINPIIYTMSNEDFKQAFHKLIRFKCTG

[3] = target: Serotonin 2 (5-HT2) receptor (Rattus norvegicus, UniProt P30994+P08909+P14842); assay: Inhibitory concentration required against 5-hydroxytryptamine 2 receptor in rat cortex using [3H]spiperone
[4] = target: T2, Adrenergic receptor alpha-2 (Rattus norvegicus, UniProt P22086+P19328+P22909); assay: Inhibitory concentration required against Alpha-2 adrenergic receptor in rat cortex [3H]clonidine
T2 sequence (P22086 whole entry): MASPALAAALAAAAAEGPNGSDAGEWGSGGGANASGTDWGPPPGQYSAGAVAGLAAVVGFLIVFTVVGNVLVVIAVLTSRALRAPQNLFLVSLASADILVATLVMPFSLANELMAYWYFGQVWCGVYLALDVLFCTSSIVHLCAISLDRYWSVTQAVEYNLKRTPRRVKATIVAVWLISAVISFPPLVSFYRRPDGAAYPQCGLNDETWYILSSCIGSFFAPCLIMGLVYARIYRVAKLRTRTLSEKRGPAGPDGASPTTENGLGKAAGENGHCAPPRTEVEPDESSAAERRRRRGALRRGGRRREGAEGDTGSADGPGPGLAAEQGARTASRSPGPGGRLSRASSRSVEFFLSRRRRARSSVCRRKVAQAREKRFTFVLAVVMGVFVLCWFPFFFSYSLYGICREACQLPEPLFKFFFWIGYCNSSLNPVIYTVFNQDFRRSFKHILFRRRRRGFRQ
T2 sequence (P19328 whole entry): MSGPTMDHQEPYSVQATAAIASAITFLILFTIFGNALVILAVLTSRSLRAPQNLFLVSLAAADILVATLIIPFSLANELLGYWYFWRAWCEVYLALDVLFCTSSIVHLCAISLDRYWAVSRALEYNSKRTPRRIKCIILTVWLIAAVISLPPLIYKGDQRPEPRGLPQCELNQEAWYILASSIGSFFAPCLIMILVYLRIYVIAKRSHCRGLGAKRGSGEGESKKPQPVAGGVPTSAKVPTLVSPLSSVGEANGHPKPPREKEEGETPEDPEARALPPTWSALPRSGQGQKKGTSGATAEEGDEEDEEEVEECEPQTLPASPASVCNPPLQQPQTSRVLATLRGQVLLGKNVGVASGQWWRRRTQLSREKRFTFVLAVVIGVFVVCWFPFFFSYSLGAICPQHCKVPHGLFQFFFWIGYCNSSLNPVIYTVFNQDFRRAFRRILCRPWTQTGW
T2 sequence (P22909 whole entry): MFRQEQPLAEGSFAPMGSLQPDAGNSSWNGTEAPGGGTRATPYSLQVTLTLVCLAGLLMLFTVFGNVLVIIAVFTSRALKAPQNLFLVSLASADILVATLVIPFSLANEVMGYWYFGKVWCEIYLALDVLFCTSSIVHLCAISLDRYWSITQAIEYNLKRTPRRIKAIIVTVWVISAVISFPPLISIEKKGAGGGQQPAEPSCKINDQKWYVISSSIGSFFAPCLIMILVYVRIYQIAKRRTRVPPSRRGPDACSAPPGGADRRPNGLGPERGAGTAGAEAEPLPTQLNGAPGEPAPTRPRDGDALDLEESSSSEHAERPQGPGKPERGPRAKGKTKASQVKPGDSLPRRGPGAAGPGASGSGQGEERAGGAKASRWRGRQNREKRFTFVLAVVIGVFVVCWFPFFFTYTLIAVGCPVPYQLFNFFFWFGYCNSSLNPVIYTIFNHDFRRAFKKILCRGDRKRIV

[5] = target: T3, Adrenergic receptor alpha-1 (Rattus norvegicus, UniProt P15823+P23944+P43140); assay: Inhibitory concentration required against alpha-1 adrenergic receptor in rat cortex using [3H]-WB- 4101
T3 sequence (P15823 whole entry): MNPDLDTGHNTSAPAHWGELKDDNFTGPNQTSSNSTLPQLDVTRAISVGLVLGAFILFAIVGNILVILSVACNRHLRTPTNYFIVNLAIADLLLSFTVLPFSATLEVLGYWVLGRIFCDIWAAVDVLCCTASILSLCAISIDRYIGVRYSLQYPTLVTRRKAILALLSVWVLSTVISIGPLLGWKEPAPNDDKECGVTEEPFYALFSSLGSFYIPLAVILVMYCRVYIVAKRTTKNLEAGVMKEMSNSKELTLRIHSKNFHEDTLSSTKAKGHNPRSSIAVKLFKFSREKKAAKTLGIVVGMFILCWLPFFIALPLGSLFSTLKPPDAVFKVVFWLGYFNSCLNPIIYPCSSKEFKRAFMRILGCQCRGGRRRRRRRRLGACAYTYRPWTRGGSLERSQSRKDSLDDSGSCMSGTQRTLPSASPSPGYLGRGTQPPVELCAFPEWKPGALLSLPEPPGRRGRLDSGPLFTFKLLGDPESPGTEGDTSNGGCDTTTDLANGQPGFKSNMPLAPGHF
T3 sequence (P23944 whole entry): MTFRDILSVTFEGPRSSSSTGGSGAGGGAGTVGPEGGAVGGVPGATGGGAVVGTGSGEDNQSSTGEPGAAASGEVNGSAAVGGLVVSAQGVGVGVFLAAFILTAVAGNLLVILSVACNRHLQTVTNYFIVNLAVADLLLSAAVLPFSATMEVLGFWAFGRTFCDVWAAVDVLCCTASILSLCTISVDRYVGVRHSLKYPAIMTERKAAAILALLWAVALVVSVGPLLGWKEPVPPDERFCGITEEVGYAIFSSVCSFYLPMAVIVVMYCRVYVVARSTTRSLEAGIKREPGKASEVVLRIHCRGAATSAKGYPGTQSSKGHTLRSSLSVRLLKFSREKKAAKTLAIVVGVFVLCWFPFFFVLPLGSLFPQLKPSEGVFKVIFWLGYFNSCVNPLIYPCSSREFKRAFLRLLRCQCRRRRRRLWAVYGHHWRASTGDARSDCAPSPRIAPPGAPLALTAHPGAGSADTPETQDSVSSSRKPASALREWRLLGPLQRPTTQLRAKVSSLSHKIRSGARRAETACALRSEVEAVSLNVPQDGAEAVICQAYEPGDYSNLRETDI
T3 sequence (P43140 whole entry): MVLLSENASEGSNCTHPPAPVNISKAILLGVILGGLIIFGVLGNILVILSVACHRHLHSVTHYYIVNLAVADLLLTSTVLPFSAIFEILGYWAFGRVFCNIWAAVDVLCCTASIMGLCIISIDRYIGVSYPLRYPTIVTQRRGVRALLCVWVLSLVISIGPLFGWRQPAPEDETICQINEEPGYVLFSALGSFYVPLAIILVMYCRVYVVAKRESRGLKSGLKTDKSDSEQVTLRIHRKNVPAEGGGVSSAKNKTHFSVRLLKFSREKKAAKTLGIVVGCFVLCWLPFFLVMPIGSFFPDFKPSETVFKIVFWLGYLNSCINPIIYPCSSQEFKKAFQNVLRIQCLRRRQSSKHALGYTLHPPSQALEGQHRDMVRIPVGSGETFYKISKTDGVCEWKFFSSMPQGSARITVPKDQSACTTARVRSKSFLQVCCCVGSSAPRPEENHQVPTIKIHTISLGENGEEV

D(2) dopamine receptor = D(2) dopamine receptor (Rattus norvegicus, UniProt P61169); assay: Inhibitory concentration required against Dopamine receptor D2 in rat striatum; format: tissue-based
D(2) dopamine receptor, sequence (P61169 whole entry): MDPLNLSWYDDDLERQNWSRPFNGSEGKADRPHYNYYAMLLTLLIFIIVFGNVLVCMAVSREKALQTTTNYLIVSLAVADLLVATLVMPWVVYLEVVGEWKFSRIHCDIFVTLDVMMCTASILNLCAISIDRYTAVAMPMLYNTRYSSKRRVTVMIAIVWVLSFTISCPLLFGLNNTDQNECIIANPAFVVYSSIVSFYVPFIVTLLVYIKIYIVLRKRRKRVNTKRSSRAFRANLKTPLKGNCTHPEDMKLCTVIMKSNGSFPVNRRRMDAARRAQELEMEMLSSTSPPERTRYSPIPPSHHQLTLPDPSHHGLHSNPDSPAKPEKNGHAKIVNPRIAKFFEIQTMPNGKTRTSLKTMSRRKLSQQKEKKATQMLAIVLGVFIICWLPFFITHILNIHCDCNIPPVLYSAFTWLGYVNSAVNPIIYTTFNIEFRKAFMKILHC

Rattus norvegicus [6] = assay: In vivo motor activity determined in rat at 0.1 mg/kg of ip administration; format: functional; conditions: route intraperitoneal
How it was run: (§1)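 Rat social interaction paradigm with total motor activity counts recorded in the same session. All compounds were given ip, with a saline-treated control group. Combination arms gave a 0.1 mg/kg agent together with a second agent at 1 mg/kg, both ip. Social interaction time (s) and motor counts are reported as mean ± SEM, with significance tested against saline control.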

Rattus norvegicus [7] = assay: Social interaction time determined in vivo in rat at 0.1 mg/kg of ip administration; format: functional; conditions: route intraperitoneal; how it was run: as §1
[8] = target: Sodium-dependent serotonin transporter (Rattus norvegicus, UniProt P31652); assay: Inhibitory concentration required against 5-HT uptake in rat cortex
Sodium-dependent serotonin transporter, sequence (P31652 whole entry): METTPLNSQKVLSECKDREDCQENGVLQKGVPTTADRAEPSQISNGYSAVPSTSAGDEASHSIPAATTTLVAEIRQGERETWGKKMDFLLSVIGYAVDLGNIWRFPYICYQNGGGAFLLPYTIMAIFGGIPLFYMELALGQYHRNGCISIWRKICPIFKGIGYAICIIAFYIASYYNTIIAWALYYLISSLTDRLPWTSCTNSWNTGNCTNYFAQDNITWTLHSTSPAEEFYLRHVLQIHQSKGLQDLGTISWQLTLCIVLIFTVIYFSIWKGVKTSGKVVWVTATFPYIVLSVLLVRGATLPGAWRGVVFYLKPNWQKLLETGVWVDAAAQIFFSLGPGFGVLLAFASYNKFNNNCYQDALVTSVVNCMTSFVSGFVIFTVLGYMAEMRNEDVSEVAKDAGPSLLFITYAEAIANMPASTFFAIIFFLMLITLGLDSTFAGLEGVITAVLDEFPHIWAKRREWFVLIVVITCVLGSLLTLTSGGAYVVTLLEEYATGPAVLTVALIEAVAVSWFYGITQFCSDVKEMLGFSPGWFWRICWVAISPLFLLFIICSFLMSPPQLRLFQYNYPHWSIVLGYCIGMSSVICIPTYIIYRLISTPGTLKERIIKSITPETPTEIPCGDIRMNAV

Rattus norvegicus [9] = assay: In vivo motor activity determined in rat at 1.7 + 1 mg/kg of ip administration; format: functional; conditions: route intraperitoneal
How it was run: (§2)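 Rats dosed i.p. against a saline-treated control group. Social interaction time (s) and total motor activity (counts) were recorded in the same social-interaction session and reported as mean ± SEM, with significance tested against saline control.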

Rattus norvegicus [10] = assay: Social interaction time determined in vivo in rat at 1.7 + 1 mg/kg of ip administration; format: functional; conditions: route intraperitoneal; how it was run: as §2
Rattus norvegicus [11] = assay: In vivo motor activity determined in rat at 1.7 mg/kg of ip administration; format: functional; conditions: route intraperitoneal; how it was run: as §2
Rattus norvegicus [12] = assay: Social interaction time determined in vivo rat at 1.7 mg/kg of ip administration; format: functional; conditions: route intraperitoneal; how it was run: as §2

OC1(c2ccc3c(c2)OCO3)CCC(N2CCN(Cc3ccccc3)CC2)CC1 (stereo not drawn)
IC50 [1]: 20 nM
IC50 [2]: > 1000 nM
IC50 [3]: 11000 nM
IC50 [4]: 410 nM
IC50 [5]: 700 nM
IC50 (D(2) dopamine receptor): 1700 nM
Motor activity (Rattus norvegicus [6]): 4700 Counts
Time (Rattus norvegicus [7]): 104 s
IC50 [8]: > 1000 nM

CN1C(=O)CN=C(c2ccccc2)c2cc(Cl)ccc21.COc1cccc(CN2CCN(C3CCC(O)(c4ccc5c(c4)OCO5)CC3)CC2)c1 (stereo not drawn)
Motor activity (Rattus norvegicus [9]): 4900 Counts
Time (Rattus norvegicus [10]): 113 s

CN1C(=O)CN=C(c2ccccc2)c2cc(Cl)ccc21 [DIAZEPAM]
Motor activity (Rattus norvegicus [11]): 5100 Counts
Time (Rattus norvegicus [12]): 120 s
